The text below walks through data of PubChem BioAssay.

The structures appear in SMILES notation. Calls of active or inactive are those of the source.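 Rule for the calls, unless noted: active = inhibition of the reporter signal at or above 50%; inactive = inhibition below 50%.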

Test [1] can be described thus: inhibitors of TNFa-induced NFkB p65 translocation, primary screen, imaging, HUVEC, MLSMR starter and 10KST1 sets (AID 438;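 active = inhibition above 20% together with a positive visual image hit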;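 note: compound added about 3h40 before a 20 min TNFalpha stimulation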;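 for inhibition: signal is the nuclear over cytoplasmic p65 intensity ratio per well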). The note with it: HUVEC TNFa-induced p65 nuclear translocation; cell count: measured here: nuclei count (cytotoxicity indicator), at 2.08 µM; inhibition: at 2 µM, stronger effect = higher value, 0% TNFa-plus-vehicle, 100% no-TNFa wells.
Test [2] is described as follows: inhibitors of mutant huntingtin aggregation, primary screen, imaging, exon1htt(103Q)mCFP cells, high-content imaging (AID 483;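 active = visual image review flags a hit and inhibition of aggregation exceeds 20%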;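 note: compound exposure lasted 3 days before fixation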;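 for nuclei count: percent of the per-plate median nuclei count of sample wells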). The conditions noted are these: exon1htt(103Q)mCFP cell line, aggregate imaging, at 2 µM; inhibition of aggregation: stronger effect = higher value; nuclei count: measured here: cell count, toxicity.
The nature of test [3]: inhibitors of E-selectin induction by TNFa, primary screen, imaging, HUVEC, immunofluorescence, MLSMR starter and 10KST1 sets (AID 487;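 active = visually confirmed hit in the image check and inhibition above 20%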;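 for inhibition: signal is fraction of cell area covered by stained E-selectin grains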;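 for nuclei count: 100% = median nuclei count of all wells on the same plate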). The note with it: HUVEC TNFalpha-induced E-selectin immunofluorescence imaging, at 2 µM; inhibition: stronger effect = higher value; nuclei count: measured here: cell number, toxicity.
The target in test [4] is Voltage-gated potassium channel subunit beta-2 (Rattus norvegicus) (UniProt P62483). As to the kind of experiment: KvBeta enzyme negative modulators, primary screen, biochemical, NADPH fluorescence (AID 622;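 active = fluorescence slope higher than the sample average by over 3 SD, cut at about -0.22 in these data, passing the limit was not always enough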;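 note: slope of raw intensity against log time taken from 70 to 1610 s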). The note with it: recombinant KvBeta, 4-cyanobenzaldehyde reduction, at 10 µM, stronger effect = higher value.
Test [5] has the same target. Description: KvBeta positive modulators, primary screen, biochemical, NADPH fluorescence (AID 623;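 active = NADPH fluorescence slope more negative than the mean of all samples by about 3 SD, 99.7% confidence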;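 note: fluorescence intensity change per second fitted from 20 to 320 s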). The note with it: Recombinant KvBeta, NADPH fluorescence decrease slope, 10 min; at 10 µM; stronger effect = lower value.
For test [6], the target named is Muscarinic acetylcholine receptor M4 (Homo sapiens) (UniProt P08173). Description: compounds altering M4/GIRK thallium flux, either direction, primary screen, M4 allosteric agonist project, cell-based, HEK293 M4/GIRK, BTC-AM (AID 625;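 active = fluorescence slope after compound addition differing from the mean of all tested samples at 99.7% confidence, mostly higher but some lower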;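 note: thallium influx through GIRK channels coupled to M4 in HEK293 cells with BTC-AM dye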). The note with it: at 10 µM, actives lie on both sides. The essentials:
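System: HEK293 cells with M4 receptor and GIRK channels | Incubation: Cells overnight at 37 °C, BTC-AM loading 1 h, reads 2 min total | Technique: Kinetic BTC-AM fluorescence sampled at 1 Hz, 10 s pre-addition baseline | Measure: Post-addition slope, 15–24 s, of baseline-normalized fluorescence | Control set: Carbachol positive, DMSO negative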

Test [7] can be described thus: inhibitors of Sendai virus-induced IRF3 signaling, primary screen, TLR/RLR signaling modifier project, cell-based, Sendai virus stimulus, luciferase, 10K MLSCN set (AID 602276;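 active = inhibition at or above 50% at 10 µM; inactive = inhibition below 50%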;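 note: firefly luciferase from ISG56 promoter only with Renilla not read in this screen; 0% = Sendai virus plus DMSO and 100% = medium plus DMSO without virus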). The conditions noted are these: HEK293 RL24 IRF3 luciferase reporter, at 10 µM, stronger effect = higher value. On the technique in general: A reporter such as luciferase makes a cellular process visible.

Test [8] is described as follows: inhibitors of poly I:C-induced TLR3 signaling, primary screen, cell-based, poly I:C stimulus, luciferase, 10K MLSCN set (AID 602277). The note with it: HEK293-TLR3 RL24 IRF3 luciferase reporter, at 10 µM, stronger effect = higher value.

Chain of Muscarinic acetylcholine receptor M4 (Homo sapiens) (P08173 whole entry, looked up): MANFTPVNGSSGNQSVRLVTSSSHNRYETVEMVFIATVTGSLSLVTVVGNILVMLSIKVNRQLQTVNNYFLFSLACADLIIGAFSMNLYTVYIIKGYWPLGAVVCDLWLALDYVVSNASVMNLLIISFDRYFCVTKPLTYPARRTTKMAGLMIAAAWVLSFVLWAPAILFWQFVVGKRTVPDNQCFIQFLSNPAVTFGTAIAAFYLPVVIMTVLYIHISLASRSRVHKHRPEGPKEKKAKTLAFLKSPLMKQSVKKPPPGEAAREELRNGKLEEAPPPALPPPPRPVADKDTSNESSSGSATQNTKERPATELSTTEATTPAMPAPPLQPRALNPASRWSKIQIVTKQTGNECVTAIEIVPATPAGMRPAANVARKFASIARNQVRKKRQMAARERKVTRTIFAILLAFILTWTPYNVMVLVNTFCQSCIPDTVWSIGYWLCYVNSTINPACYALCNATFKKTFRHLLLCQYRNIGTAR
Chain of Voltage-gated potassium channel subunit beta-2 (Rattus norvegicus) (P62483 whole entry, looked up): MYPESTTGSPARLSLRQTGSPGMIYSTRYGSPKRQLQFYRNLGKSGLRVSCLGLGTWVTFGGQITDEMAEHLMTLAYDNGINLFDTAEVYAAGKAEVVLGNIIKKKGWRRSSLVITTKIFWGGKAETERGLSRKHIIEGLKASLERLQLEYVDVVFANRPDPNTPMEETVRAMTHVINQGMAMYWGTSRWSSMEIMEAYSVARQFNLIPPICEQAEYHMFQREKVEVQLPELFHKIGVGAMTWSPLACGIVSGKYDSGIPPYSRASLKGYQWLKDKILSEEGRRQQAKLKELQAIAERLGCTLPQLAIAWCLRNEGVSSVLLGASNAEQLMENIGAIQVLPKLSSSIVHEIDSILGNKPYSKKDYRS

In the case of `CC(C)C(=O)Nc1nnc(CCc2nnc(NC(=O)C(C)C)s2)s1`, in test [1], the cell count is 793. The inhibition (commonly the drop in the measured response relative to a control, in per cent) is -10.1% (inactive) in test [1], -80.3% (inactive) in test [3], 14.6% (inactive) in test [7] and 19.9% (inactive) in test [8]. Besides, the inhibition of aggregation in test [2] was 9.8% (inactive). Also, the nuclei count in test [2] is 89.2%; in test [3] it was 114%. Moreover, the values for the fluorescence slope in test [4] and in test [6] were -0.552 (inactive) and 0.00508 (inactive), respectively. In addition, in test [5], the NADPH fluorescence slope is 1.7e-05 (inactive).

As to `Cc1ccc(Nc2nc(CSc3nnnn3C)cs2)cc1`, the cell count in test [1] was determined as 549. Further, the inhibition is -15.4% (inactive) in test [1], 5.9% (inactive) in test [3], -54.9% (inactive) in test [7] and 98.7% (active) in test [8]. The inhibition of aggregation in test [2] was 3.7% (inactive). Also, the nuclei count in test [2] came to 79.2%; in test [3], 109%. The fluorescence slope in test [4] is -0.458 (inactive); in test [6], 0.00561 (inactive). The NADPH fluorescence slope in test [5] is -0.000383 (inactive).

For the compound `O=C(Cn1c(=O)[nH]c2ccsc2c1=O)NC1CCCCCC1`, in test [1], the cell count was 468. Further, the inhibition in test [1] is -0.7% (inactive); in test [3], 13.2% (inactive); in test [7] it was 17.6% (inactive); in test [8] it was 9.21% (inactive). The inhibition of aggregation in test [2] is 19.2% (inactive). In addition, the nuclei count in test [2] was 104%; in test [3], 107%. Besides, the fluorescence slope in test [4] was -0.26 (inactive); in test [6], 0.0062 (inactive). In test [5], the NADPH fluorescence slope was -3.5e-06 (inactive).

`COC(=O)c1cccc(S(=O)(=O)N2CCN(c3nc4ccccc4s3)CC2)c1`: the cell count in test [1] stood at 299. The inhibition was -5% (inactive) in test [1], -24.1% (inactive) in test [3], 1.3% (inactive) in test [7] and 8.61% (inactive) in test [8]. For the same compound, the inhibition of aggregation in test [2] was 6.2% (inactive). In addition, the nuclei count in test [2] worked out at 96.3%; in test [3], 80.7%. The fluorescence slope was -0.539 (inactive) in test [4] and 0.00622 (inactive) in test [6]. The NADPH fluorescence slope in test [5] was 1.2e-05 (inactive).

On to `O=c1c2ccccc2nnn1CSc1nc2cc(Cl)ccc2c(=O)n1Cc1ccco1`, for which, in test [1], the cell count amounted to 386. Also, the inhibition is 12.2% (inactive) in test [1], -101% (inactive) in test [3], -18.1% (inactive) in test [7] and -12.2% (inactive) in test [8]. Besides, the inhibition of aggregation in test [2] is 7.5% (inactive). For the same compound, the results for the nuclei count in test [2] and in test [3] were 76% and 113%, respectively. For the same compound, the fluorescence slope is -0.56 (inactive) in test [4] and 0.00813 (inactive) in test [6]. In test [5], the NADPH fluorescence slope is -5e-05 (inactive).

As to `CC(C)(C)OC(=O)N1CCC(C(=O)N[C@H](Cc2ccccc2)C(=O)O)CC1`, the cell count in test [1] worked out at 523. The inhibition is -7.8% (inactive) in test [1], -11.8% (inactive) in test [3], 15.3% (inactive) in test [7] and 18.1% (inactive) in test [8]. Also, in test [2], the inhibition of aggregation is 19.6% (inactive). The results for the nuclei count in test [2] and in test [3] were 85.5% and 89.3%, respectively. Moreover, the fluorescence slope in test [4] was -0.323 (inactive); in test [6], 0.00514 (inactive). Also, the NADPH fluorescence slope in test [5] is -5.3e-05 (inactive).

On to `COc1ccc(OC)c(NC(=O)CSc2nc3ccccc3c(=O)n2CCNC(C)=O)c1`, for which the cell count in test [1] worked out at 497. The inhibition in test [1] is -4.3% (inactive); in test [3], -17.6% (inactive); in test [7], 14.7% (inactive); in test [8], 18.6% (inactive). For the same compound, in test [2], the inhibition of aggregation was 10.1% (inactive). The values for the nuclei count in test [2] and in test [3] were 111% and 115%, respectively. For the same compound, the values for the fluorescence slope in test [4] and in test [6] were -0.455 (inactive) and 0.00813 (inactive), respectively. Besides, in test [5], the NADPH fluorescence slope is 4e-05 (inactive).

`COC(=O)c1cc(Br)ccc1-c1ccc(/C=N/n2nnnc2N)o1`: in test [1], the cell count was determined as 438. Besides, the inhibition in test [1] is 1% (inactive); in test [3], -56% (inactive); in test [7], 15.2% (inactive); in test [8], 24.4% (inactive). In addition, the inhibition of aggregation in test [2] was -4.4% (inactive). The nuclei count in test [2] is 97.9%; in test [3], 111%. For the same compound, the fluorescence slope is -0.531 (inactive) in test [4] and 0.00728 (inactive) in test [6]. Further, the NADPH fluorescence slope in test [5] was -2.3e-05 (inactive).

For `Cc1ccc(S(=O)(=O)N(C)CC(=O)NC2CCCC2)cc1`, in test [1], the cell count came to 226. Further, the inhibition in test [1] was 10.1% (inactive); in test [3] it was -98.8% (inactive); in test [7] it was 10.5% (inactive); in test [8] it was 29.4% (inactive). For the same compound, the inhibition of aggregation in test [2] was 1.1% (inactive). In addition, the results for the nuclei count in test [2] and in test [3] were 90.7% and 148%, respectively. Further, the fluorescence slope in test [4] is -0.453 (inactive); in test [6] it was 0.00453 (inactive). Moreover, in test [5], the NADPH fluorescence slope is -2.6e-05 (inactive).
